Measurements reported in PMC5074691 (Cell reports, 2016).

B1: His-ATPase: His-tagged isolated ATPase domain of MORC3 (aa 1-392) (protein)
chain: MAAQPPRGIRLSALCPKFLHTNSTSHTWPFSAVAELIDNAYDPDVNAKQIWIDKTVINDHICLTFTDNGNGMTSDKLHKMLSFGFSDKVTMNGHVPVGLYGNGFKSGSMRLGKDAIVFTKNGESMSVGLLSQTYLEVIKAEHVVVPIVAFNKHRQMINLAESKASLAAILEHSLFSTEQKLLAELDAIIGKKGTRIIIWNLRSYKNATEFDFEKDKYDIRIPEDLDEITGKKGYKKQERMDQIAPESDYSLRAYCSILYLKPRMQIILRGQKVKTQLVSKSLAYIERDVYRPKFLSKTVRITFGFNCRNKDHYGIMMYHRNRLIKAYEKVGCQLRANNMGVGVVGIIECNFLKPTHNKQDFDYTNEYRLTITALGEKLNDYWNEMKVKKNTE
modifications: left off: His tag, end not stated, kept
B2: His-ATPase-CW: MORC3 construct harboring linked ATPase and CW domains (aa 1-455), His-tagged (protein)
chain: MAAQPPRGIRLSALCPKFLHTNSTSHTWPFSAVAELIDNAYDPDVNAKQIWIDKTVINDHICLTFTDNGNGMTSDKLHKMLSFGFSDKVTMNGHVPVGLYGNGFKSGSMRLGKDAIVFTKNGESMSVGLLSQTYLEVIKAEHVVVPIVAFNKHRQMINLAESKASLAAILEHSLFSTEQKLLAELDAIIGKKGTRIIIWNLRSYKNATEFDFEKDKYDIRIPEDLDEITGKKGYKKQERMDQIAPESDYSLRAYCSILYLKPRMQIILRGQKVKTQLVSKSLAYIERDVYRPKFLSKTVRITFGFNCRNKDHYGIMMYHRNRLIKAYEKVGCQLRANNMGVGVVGIIECNFLKPTHNKQDFDYTNEYRLTITALGEKLNDYWNEMKVKKNTEYPLNLPVEDIQKRPDQTWVQCDACLKWRKLPDGMDQLPEKWYCSNNPDPQFRNCEVPEEPEDE
modifications: left off: His tag, end not stated, kept

Legend:
[1] = tested on: reconstituted nucleosome core particles (NCPs); experiment: EMSA with nucleosome core particles; type: binding; details: 1 to 20 molar excess protein; NCPs (3 pM); 20 mM Tris-HCl pH 7.5, 150 mM NaCl, 2 mM DTT; 1 h, room temperature
Outline: (§1)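 MORC3 His-ATPase (aa 1–392, E. coli-expressed, Ni-NTA purified) is titrated onto the nucleic acid substrate; for 601 DNA, His-ATPase-CW (aa 1–455) is also tested. Mixtures run on 5% polyacrylamide gels in 0.2x TB at 150 V for 1 h on ice, then are stained with ethidium bromide and imaged.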

Widom 601 DNA = experiment: EMSA with Widom 601 DNA; type: binding; details: 1 to 20 molar excess protein; 601 DNA (3 pM); 20 mM Tris-HCl pH 7.5, 150 mM NaCl, 2 mM DTT; 1 h, room temperature
Outline: as §1

MORC3-CW E453A = experiment: 1H,15N TROSY/HSQC NMR titration and competition on MORC3-CW E453A; type: binding, human
MORC3 His-ATPase-CW = experiment: ATPase assay; type: biochemical, human; details: with DNA
Outline: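 Human MORC3 His-ATPase-CW (aa 1–455), expressed in E. coli Rosetta2(DE3) pLysS, Ni-NTA purified in HEPES buffers, used at 1.5–3.0 μM. Run 20 min at 22 °C or 30 min at 30 °C, read at A360. SD from ≥3 experiments (two at 30 °C).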

Row | Molecule | NCP binding by EMSA [1] | DNA binding by EMSA (Widom 601 DNA) | chemical shift perturbation / complex formation in TROSY (MORC3-CW E453A; 10 mM HEPES pH 7.4, 100 mM NaCl, 1 mM TCEP, 7% D2O, 298K) | displacement of H3K4me0 from CW E453A:H3K4me0 complex (MORC3-CW E453A; His-ATPase titrated into CW E453A:H3K4me0 (1:4), 10 mM HEPES pH 7.4) | effect of linked CW on rate of hydrolysis in the presence of DNA (MORC3 His-ATPase-CW)
1 | B1 | resulted in a shift of the DNA and/or NCP bands | resulted in a shift of the DNA and/or NCP bands | Substantial chemical shift perturbations | could not efficiently displace H3K4me0 | –
2 | B2 | – | impaired | – | – | considerably decreased the rate of hydrolysis in the presence of DNA
